Results on 14 molecules are retold here after ChEMBL document CHEMBL4842354, “Synthesis, structure-activity relationships, cocrystallization and cellular characterization of novel smHDAC8 inhibitors for the treatment of schistosomiasis” (Eur J Med Chem, 2021).

The target of series [1] is T1, Histone deacetylase 8 (Schistosoma mansoni, UniProt A5H660).
T1 sequence (A5H660 whole entry): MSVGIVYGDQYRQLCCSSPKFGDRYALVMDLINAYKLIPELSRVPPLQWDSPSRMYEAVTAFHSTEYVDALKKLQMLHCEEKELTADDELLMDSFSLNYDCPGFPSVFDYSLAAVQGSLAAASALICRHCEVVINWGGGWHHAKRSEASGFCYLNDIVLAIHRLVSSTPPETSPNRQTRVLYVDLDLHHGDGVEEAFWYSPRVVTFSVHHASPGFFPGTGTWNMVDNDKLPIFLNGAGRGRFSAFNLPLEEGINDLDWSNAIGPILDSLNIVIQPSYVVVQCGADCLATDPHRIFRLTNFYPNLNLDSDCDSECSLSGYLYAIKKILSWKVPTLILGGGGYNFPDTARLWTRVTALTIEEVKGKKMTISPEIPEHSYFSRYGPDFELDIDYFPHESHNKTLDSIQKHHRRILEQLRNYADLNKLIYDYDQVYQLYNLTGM
Kind of series: Inhibition of Schistosoma mansoni HDAC8 using Fluor de Lys as substrate incubated for 90 mins by fluorescence method. In short, it runs like this:
(§1)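 Recombinant smHDAC8 or hHDAC8 (Romier lab) run to Fluor de Lys HDAC8 kit protocol. Substrate H2N-Arg-His-Lys(Ac)-Lys(Ac)-AMC at 50 μM with increasing inhibitor concentrations, 90 min at 37°C. Stop solution holding inhibitor plus trypsin, then 20 min at 37°C to release AMC. Fluorescence read at Ex 355/Em 460 nm.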

Series [2] has as its target T2, Histone deacetylase 8 (Homo sapiens, UniProt Q9BY41).
T2 sequence (Q9BY41 whole entry): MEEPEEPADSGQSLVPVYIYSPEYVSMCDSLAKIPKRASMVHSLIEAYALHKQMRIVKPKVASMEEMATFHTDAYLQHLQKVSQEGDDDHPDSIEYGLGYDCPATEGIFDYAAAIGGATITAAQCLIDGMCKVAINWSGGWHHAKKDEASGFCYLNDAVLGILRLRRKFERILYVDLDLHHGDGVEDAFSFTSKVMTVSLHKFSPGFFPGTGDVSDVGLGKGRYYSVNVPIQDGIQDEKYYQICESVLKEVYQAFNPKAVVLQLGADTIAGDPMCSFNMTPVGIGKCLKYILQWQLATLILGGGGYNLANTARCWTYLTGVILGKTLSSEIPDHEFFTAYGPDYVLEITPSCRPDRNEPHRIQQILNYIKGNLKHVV
Kind of series: Inhibition of human recombinant HDAC8 using H2N-Arg-His-Lys(Ac)-Lys(Ac)-AMC as substrate after 90 mins by fluorescence based micro plate assay.

Series [3] concerns the target Histone deacetylase 1 (Homo sapiens, UniProt Q13547). Kind of series: Inhibition of recombinant human HDAC1 using ZMAL as substrate incubated for 90 mins by fluorescence based micro plate assay.
The target of series [4] is T3, Protein deacetylase HDAC6 (Homo sapiens, UniProt Q9UBN7).
T3 sequence (Q9UBN7 whole entry): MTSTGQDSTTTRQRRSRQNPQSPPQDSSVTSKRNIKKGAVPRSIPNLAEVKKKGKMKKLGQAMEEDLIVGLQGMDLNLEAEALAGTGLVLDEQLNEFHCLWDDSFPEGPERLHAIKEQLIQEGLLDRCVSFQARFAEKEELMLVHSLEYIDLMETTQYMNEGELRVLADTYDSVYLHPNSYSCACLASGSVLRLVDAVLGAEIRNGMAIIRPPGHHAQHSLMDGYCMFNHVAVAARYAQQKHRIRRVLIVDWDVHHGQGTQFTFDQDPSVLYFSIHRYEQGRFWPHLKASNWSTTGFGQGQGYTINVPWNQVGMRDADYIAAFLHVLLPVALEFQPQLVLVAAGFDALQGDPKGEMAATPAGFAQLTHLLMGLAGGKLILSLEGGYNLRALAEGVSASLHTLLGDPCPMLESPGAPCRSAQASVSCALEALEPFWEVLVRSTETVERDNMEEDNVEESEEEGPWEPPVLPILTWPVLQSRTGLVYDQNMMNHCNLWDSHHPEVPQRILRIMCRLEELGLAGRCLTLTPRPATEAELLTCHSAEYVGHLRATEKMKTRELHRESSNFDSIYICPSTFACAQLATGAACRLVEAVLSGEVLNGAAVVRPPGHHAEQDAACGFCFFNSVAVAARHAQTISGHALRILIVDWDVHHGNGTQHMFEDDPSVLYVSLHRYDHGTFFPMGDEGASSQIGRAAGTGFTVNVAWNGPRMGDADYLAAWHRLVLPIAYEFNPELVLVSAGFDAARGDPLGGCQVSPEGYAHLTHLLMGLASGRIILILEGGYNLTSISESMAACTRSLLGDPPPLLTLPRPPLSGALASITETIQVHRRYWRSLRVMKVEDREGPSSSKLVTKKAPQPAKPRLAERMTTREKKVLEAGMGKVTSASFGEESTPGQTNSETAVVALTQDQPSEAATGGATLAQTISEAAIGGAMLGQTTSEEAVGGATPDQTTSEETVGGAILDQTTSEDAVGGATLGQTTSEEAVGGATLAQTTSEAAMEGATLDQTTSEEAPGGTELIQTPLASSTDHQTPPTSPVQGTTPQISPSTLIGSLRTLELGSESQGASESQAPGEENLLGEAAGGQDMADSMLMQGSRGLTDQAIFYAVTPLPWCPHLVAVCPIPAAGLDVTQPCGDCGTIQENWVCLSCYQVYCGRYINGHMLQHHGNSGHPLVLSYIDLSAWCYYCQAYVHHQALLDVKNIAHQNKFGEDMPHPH
As to the kind of experiment: Inhibition of recombinant human HDAC6 using ZMAL as substrate incubated for 90 mins by fluorescence based micro plate assay.

The subject of series [5] is Schistosoma mansoni. As to the kind of experiment: Antischistosomal activity against Schistosoma mansoni schistosomula at 10 uM incubated for 48 hrs by Alamar Blue assay. Format: functional. In short, it runs like this: (§2)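 S. mansoni newly transformed schistosomula from mechanically transformed cercariae, 100 NTS/well in Medium 199 with 10% FCS, penicillin, streptomycin and rifampicin. Pre-cultured 3 h at 37°C, 5% CO2. Compounds from 20 mM DMSO stocks, final 10 or 20 μM. Alamar Blue added after 48 h exposure, then 24 h more. Resorufin read at Ex 530/Em 590 nm. Live and ethanol-killed larvae as controls; triplicate wells, two biological replicates.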
In general terms: The colour change of resazurin is a common sign of viable cells or microbes.

For series [6], the system named is Schistosoma mansoni. As to the kind of experiment: Antischistosomal activity against Schistosoma mansoni schistosomula at 20 uM incubated for 48 hrs by Alamar Blue assay. The series is classed as functional. In short, it runs like this:
as §2

Series [7] concerns HEK293. Kind of series: Cytotoxicity against human HEK293 assessed as reduction in cell viability at 50 uM measured for 24 hrs by Alamar Blue assay. Format: cell-based. The following applies: hek293, 24 h. Summed up:
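HEK293 cells in DMEM with 10% FCS and 5 mM glutamine at 37°C, 5% CO2, seeded at 1.5×10^3 cells/well. Compounds added at 50 μM. AlamarBlue added after 24 h and incubated a further 21 h. Resorufin fluorescence read at Ex 530/Em 590 nm. Triplicates; daunorubicin positive control.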

Series [8] addresses T4, Histone deacetylase 8 (Schistosoma mansoni) (UniProt A5H660).
T4 sequence (whole entry): T1 sequence (A5H660 whole entry)
Kind of series: Inhibition of Schistosoma mansoni HDAC8 at 0.5 uM using Fluor de Lys as substrate incubated for 90 mins by fluorescence method relative to control. In short, it runs like this:
as §1

For series [9], the target named is T5, HDAC1 (histone deacetylase 1) (Homo sapiens, UniProt Q13547). Kind of series: Inhibition of recombinant human HDAC1 at 1 uM using ZMAL as substrate incubated for 90 mins by fluorescence based micro plate assay relative to control. The following applies: recombinant human HDAC1, probe ZMAL. In short, it runs like this: (§3)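 Recombinant human HDAC1 or HDAC6 incubated 90 min at 37°C with ZMAL (Z-(Ac)Lys-AMC, 10.5 μM) and inhibitor. Developed with buffer containing trypsin (1 mg/mL) and TSA (2.75 μM), 20 min at 37°C. Fluorescence read at Ex 390/Em 460 nm.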
T5 sequence (Q13547 whole entry): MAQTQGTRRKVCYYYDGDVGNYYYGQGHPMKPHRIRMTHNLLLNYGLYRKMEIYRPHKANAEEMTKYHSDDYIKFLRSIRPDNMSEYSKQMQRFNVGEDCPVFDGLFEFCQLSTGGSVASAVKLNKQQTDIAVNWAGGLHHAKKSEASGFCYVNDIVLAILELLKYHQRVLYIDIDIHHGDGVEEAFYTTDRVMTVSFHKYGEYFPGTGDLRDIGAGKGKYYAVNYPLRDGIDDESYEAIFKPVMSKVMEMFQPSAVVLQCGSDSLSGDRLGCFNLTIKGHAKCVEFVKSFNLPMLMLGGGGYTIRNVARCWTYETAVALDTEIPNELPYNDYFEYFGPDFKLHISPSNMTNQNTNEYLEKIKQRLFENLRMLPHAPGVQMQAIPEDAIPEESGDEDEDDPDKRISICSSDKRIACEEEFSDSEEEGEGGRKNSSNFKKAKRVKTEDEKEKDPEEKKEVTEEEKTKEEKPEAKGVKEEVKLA

In series [10] the target is T6, HDAC6 (protein deacetylase HDAC6) (Homo sapiens, UniProt Q9UBN7).
T6 sequence (Q9UBN7 whole entry): T3 sequence (Q9UBN7 whole entry)
As to the kind of experiment: Inhibition of recombinant human HDAC6 at 1 uM using ZMAL as substrate incubated for 90 mins by fluorescence based micro plate assay relative to control. The following applies: recombinant human HDAC6, probe ZMAL. Summed up:
as §3

Series [11] has as its target T5, HDAC1 (histone deacetylase 1). As to the kind of experiment: Inhibition of recombinant human HDAC1 at 10 uM using ZMAL as substrate incubated for 90 mins by fluorescence based micro plate assay relative to control. The note with it: recombinant human HDAC1, probe ZMAL. In short, it runs like this: as §3
The target in series [12] is T7, Histone deacetylase 8 (Homo sapiens) (UniProt Q9BY41).
T7 sequence (whole entry): T2 sequence (Q9BY41 whole entry)
As to the kind of experiment: Inhibition of human recombinant HDAC8 at 1 uM using H2N-Arg-His-Lys(Ac)-Lys(Ac)-AMC as substrate after 90 mins by fluorescence based micro plate assay. In short, it runs like this: as §1

Chain of Histone deacetylase 1 (Q13547 whole entry): as above

As to `CSc1ccc(C(=O)NO)cc1NC(=O)c1ccc(-c2ccccc2)cc1`, the IC50 (in general, the point on the concentration scale where inhibition reaches its midpoint) was found to be 0.1 µM in [1], 0.22 µM in [2], 3.88 µM in series [3] and 1.5 µM in [4]. The Activity in series [5] turned out to be 57.4%; in [6] it was 64.9%; in series [7], 82.3%.

Take `COc1ccc(C(=O)NO)cc1NC(=O)c1ccc(-c2ccccc2)cc1`: the figures for the IC50 in [1], in series [2] and in series [4] were 0.29 µM, 0.13 µM and 0.39 µM, respectively. The Activity in series [5] was found to be 64.8%; in series [6], 33.4%; in [7] it was 12.3%.

Consider `CCOc1ccc(C(=O)NO)cc1NC(=O)c1ccc(OC)cc1`, for which the inhibition (as a rule, the share of the control response that was lost under treatment) in series [8] came to 51%. For the same molecule, the Activity in series [5] is recorded as 64.4%; in [6], 59.4%; in series [7] it was 88.7%.

Regarding `O=C(NO)c1ccc(Cl)c(NC(=O)c2ccc(-c3ccccc3)cc2)c1`, the IC50 in [1] turned out to be 0.4 µM; in series [2], 0.45 µM; in series [3], 10.9 µM; in [4], 0.16 µM. The Activity in series [5] is 62.3%; in series [6], 55.1%; in series [7] it was 81.7%.

With `COc1ccc(C(=O)NO)cc1C(=O)Nc1cccc(Cl)c1`, the IC50 in [1] worked out at 0.17 µM; in series [2], 0.28 µM. In addition, the inhibition at 1.5 h, 1 µM in [9] was found to be 0%; in series [10], 25%. Also, the figures for the Activity in [5], in [6] and in series [7] were 85.6%, 82.8% and 88.2%, respectively.

In the case of `O=C(NO)c1ccc(Cl)c(NC(=O)c2ccc(-c3ccccc3)cc2Cl)c1`, the values for the IC50 in series [1], in [2] and in series [4] were 0.11 µM, 0.78 µM and 2.4 µM, respectively. The inhibition at 1.5 h, 1 µM in series [9] was determined as 7%. In series [11], the inhibition at 1.5 h, 10 µM was determined as 18%. Moreover, the Activity in series [5] stood at 60.6%; in series [6] it was 43.5%; in [7], 77%.

For the molecule `CCOc1ccc(C(=O)NO)cc1NC(=O)c1ccc(Cl)cc1Cl`, the IC50 was 0.1 µM in series [1], 0.23 µM in [2], 21.1 µM in series [3] and 7.74 µM in series [4]. Moreover, the Activity in series [5] is 56.2%; in series [6], 56.4%; in series [7], 86.8%.

On to `CCOc1ccc(C(C)=O)cc1NC(=O)c1cc(C(=O)NO)ccc1Cl`, for which the IC50 came out at 0.14 µM in series [1], 0.22 µM in series [2], 18.1 µM in series [3] and 0.11 µM in series [4]. The Activity in series [5] was 57%; in [6], 33.1%; in series [7], 60.6%.

As to `CCCOc1ccc(C(C)=O)cc1C(=O)Nc1cc(C(=O)NO)ccc1C`, the IC50 in series [1] was 0.11 µM; in series [2] it was 0.14 µM; in series [3], 0.36 µM; in series [4], 0.02 µM. Also, the Activity was determined as 45.2% in series [5], 34% in series [6] and 68.8% in series [7].

For the molecule `COc1ccc(NC(=O)c2cc(C(=O)NO)ccc2OC)cc1`, the IC50 in [1] came out at 0.43 µM; in series [2], 0.27 µM. Also, the inhibition at 1.5 h, 1 µM in series [9] is 2%; in series [10], 18%. The Activity in series [5] is reported as 91%; in series [6] it was 83.3%; in [7] it was 94.5%.

As to `CCOc1ccc(C(C)=O)cc1NC(=O)c1cccc(C(=O)NO)c1`, the IC50 in [1] was 0.16 µM; in series [2], 0.59 µM; in series [3], 7.7 µM; in series [4], 0.12 µM. The Activity in series [5] was found to be 81%; in series [6], 67.3%; in series [7], 81.2%.

As to `COc1ccc(C(C)=O)cc1NC(=O)c1cc(C(=O)NO)ccc1OC`, the IC50 stood at 0.15 µM in series [1], 0.36 µM in series [3] and 0.02 µM in [4]. Besides, in [12], the inhibition turned out to be 71%. Moreover, the Activity is on record as 78.2% in series [5], 66.2% in [6] and 66.2% in series [7].

Take `Cc1ccc(C(=O)NO)cc1C(=O)Nc1ccc(Cl)cc1`: the results for the IC50 in series [1], in [3] and in series [4] were 0.33 µM, 3.37 µM and 0.6 µM, respectively. The Activity amounted to 69.1% in series [5], 50.2% in [6] and 67.6% in [7].

As to `O=C(NO)c1ccc(Cl)c(C(=O)Nc2ccc(Cl)cc2)c1`, the inhibition at 1.5 h, 1 µM in series [9] is 20%; in series [10] it was 94%. The Activity was 77.6% in series [5], 62.3% in series [6] and 69.5% in series [7].
